Compound activity from PubChem.
Most compounds without a hit are left out; they make up all but 2.4% or so of the library.
pCIP destab = p/CIP-EGFP fusion destabilizers, primary screen, fluorescence, F442A cells. 290,000 tested, 0.01% active. Q05BA5. AID 1984, 2009. decrease of EGFP signal, % at 10 µM. 16 h;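 active means EGFP signal decrease of at least 30% at 10 µM or well 3 SD below plate mean, unless failing retest; inactive means the rest, including hits failing retest or dose response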
GASC-1 inh = inhibitors of GASC-1 histone demethylase, primary screen, biochemical, fluorescence, DELFIA europium. 330,000 tested, 0.069% active. GST-JMJD2C(1-420) H3K9me3 demethylation. inhibition, % at 2.35 µM. Lysine-specific demethylase 4C (Homo sapiens), Q9H3R0;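 active means more than half of a compound's replicate wells show inhibition beyond 50%, single wells judged on their own value; inconclusive means some, but no more than half, of replicates pass 50% inhibition; inactive means no replicate passes 50% inhibition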;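 further: signal counts dimethyl H3K9 product captured on neutravidin plate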
Target sequence (Q9H3R0 1-420 limits assumed): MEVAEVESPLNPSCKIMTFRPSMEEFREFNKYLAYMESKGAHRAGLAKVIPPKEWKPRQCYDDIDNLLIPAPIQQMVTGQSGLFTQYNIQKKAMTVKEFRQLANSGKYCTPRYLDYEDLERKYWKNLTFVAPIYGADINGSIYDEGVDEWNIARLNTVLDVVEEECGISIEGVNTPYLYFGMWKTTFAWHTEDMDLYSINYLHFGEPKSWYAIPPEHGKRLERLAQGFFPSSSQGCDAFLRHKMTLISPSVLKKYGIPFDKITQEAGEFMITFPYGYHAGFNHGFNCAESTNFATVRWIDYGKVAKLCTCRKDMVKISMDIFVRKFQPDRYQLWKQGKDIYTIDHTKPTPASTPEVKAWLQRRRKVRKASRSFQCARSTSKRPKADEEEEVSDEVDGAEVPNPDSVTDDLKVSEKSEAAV
T cruzi inh = inhibitors of intracellular T. cruzi growth, primary screen, luminescence, NIH3T3 host cells; AID 1885, 2009; inhibition, % (no concentration beside the values); 300,000 tested, 1.4% active; T. cruzi beta-gal in NIH3T3, 90 h;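 active means mean inhibition across valid replicates above about 55%, limit read from the data; inconclusive means mean below that limit but half or more replicates reach it; inactive means mean below it, under half of replicates reach it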;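 further: signal also drops with host cell toxicity which is not excluded here; higher percent means less beta-gal luminescence so fewer parasites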
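System: mouse NIH/3T3 fibroblasts infected with β-gal-expressing T. cruzi Tulahuen C4 / Input: NIH/3T3 cells, 5,000 per well / Buffer or medium: Low-serum DMEM with 2% FBS / Probe or stimulus: 5000 reporter trypomastigotes per well / Schedule: ≥90 h infection period, 3 h prior cell attachment / Measured by: GalScreen luminescence, 60 min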
PP5 inh = PP5 phosphatase inhibitors, primary screen, biochemical, fluorescence; inhibition, % at 6.7 µM; Serine/threonine-protein phosphatase 5 (Homo sapiens), P53041; purified PP5c, OMFP substrate fluorescence; 320,000 tested, 0.18% active; AID 1987, 2009;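 active means inhibition above the campaign's mean inhibition across all tested compounds plus 3 SD, cut at about 9.5% in these data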
CTSL1 counter = Fasciola hepatica cathepsin L1 inhibitors, primary screen, counter-screen for PFM18AAP inhibitor project, biochemical, QFRET, fluorogenic peptide substrate; recombinant F. hepatica cathepsin L1, Z-Leu-Arg-MCA fluorescence; inhibition, % at 5.96 µM; 300,000 tested, 0.49% active; AID 1906, 2009;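 active means inhibition above the mean of all tested compounds plus 3 SD, set per screening campaign, cut at about 17% in these data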
Cardio protect = cardioprotection against H2O2-induced cell death, primary screen, uHTS, H9c2 cells, ATPLite luminescence. H9c2 cardiomyocytes, H2O2 injury protection, 2 h. protection from H2O2 cell death, % at 20 µM. 360,000 tested, 0.63% active. AID 588492, 2011;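 active means compounds giving at least 50% protection of heart cells from peroxide-induced death in the single-dose screen, raw or plate-pattern-corrected value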
Each line names hits and unclear results; the compound was inactive in the other large screens.

Cc1cccc(OCCn2nc(C(=O)O)c3ccccc3c2=O)c1	Cardio protect 72.8
O=C(c1ccc(Cl)cc1Cl)C1(n2cncn2)Oc2ccccc2C1O (stereo not drawn)	T cruzi inh 55
O=C(/C(=N/N=C/c1ccc(O)c(O)c1O)c1ccccc1)c1ccccc1	Cardio protect 57.9
COc1ccc(/C=N/NC(=O)c2ccc(COc3cccc4cccnc34)cc2)cc1OC	Cardio protect 54
CCN(CC)CCCCCC(=O)Nc1ccccc1C(=O)Nc1ccccc1	none
COc1ccc(NC(=S)NC(=O)c2cncc(Br)c2)c(OC)c1	none
COc1ccc(-c2cn(Cc3ccc(C(N)=O)cc3)c(CCN)n2)cc1	none (no result: pCIP destab, T cruzi inh)
Cc1nn(C(=O)c2cccc([N+](=O)[O-])c2)c(C)c1Cl	none
OCCNc1c2ccccc2nc2ccccc12	T cruzi inh 59
C[C@@H](OC(=O)c1[nH]cnc1C(=O)NCc1ccc(CNC(=O)OC(C)(C)C)cc1)c1ccccc1	Cardio protect 59 (no result: pCIP destab, GASC-1 inh, T cruzi inh, PP5 inh, CTSL1 counter)
O=C(N/N=C/c1ccc([N+](=O)[O-])o1)C(O)c1ccccc1 (stereo not drawn)	T cruzi inh 75.8
O=C(CCNC(=O)c1ccccc1Cl)Nc1ccc2c(c1)OCO2	none
COc1ccc(C2Oc3ccccc3C3=C2C(c2cccs2)n2ncnc2N3)cc1 (stereo not drawn)	none
COc1ccc(N2CCN(C(=O)c3cc(=O)[nH]c4ccccc34)CC2)cc1	none
CC(=O)NC(c1cccc([N+](=O)[O-])c1)c1ccc2cccnc2c1O (stereo not drawn)	none (no result: PP5 inh, CTSL1 counter)
Cc1ccc(/C=N/N2CCN(c3ccncc3S(=O)(=O)N3CCCCC3)CC2)cc1	none
CC1(O)CC(C)(C)C(C#N)C(=O)N1 (stereo not drawn)	none (no result: pCIP destab, GASC-1 inh, T cruzi inh, PP5 inh, CTSL1 counter)
Cc1c(C(c2ccccc2)c2c(C)n(C)n(-c3ccccc3)c2=O)c(=O)n(-c2ccccc2)n1C	none
COc1ccc(CC(=O)NCC2CCCN(Cc3cc(OC)cc(OC)c3)C2)cc1 (stereo not drawn)	T cruzi inh 58
Cc1cc(C)cc(NC(=O)C2C3C=CC4(O3)C2C(=O)N(CCN2CCCCC2)C4C(=O)NC2CCCCC2)c1 (stereo not drawn)	CTSL1 counter 19
O=C(CSc1nnc(-c2cccnc2)o1)Oc1ccccc1	none
CCc1nc2c(OCc3cccc(Cl)c3)cccn2c1N(C)C(=O)CC(C)C	none (no result: pCIP destab, GASC-1 inh, T cruzi inh, PP5 inh, CTSL1 counter)
O=C(CC1CC2CCC1C2)Nc1nc(-c2ccccn2)cs1 (stereo not drawn)	T cruzi inh 62.0, Cardio protect 53.3
Cn1c(=O)c(Nc2ccc(O)cc2)c2c3c(cccc31)C(=O)c1ccccc1-2	GASC-1 inh 59.6
Cn1c(=O)c2cc(NCc3ccccc3)nnc2n(C)c1=O	CTSL1 counter 56.6
Cc1ccc(NC(=O)C2CCN(S(=O)(=O)c3cccnc3)CC2)cc1C	none
C/C(=N\NC(N)=S)C1=CCC2C3CC[C@H]4CC(O)CC[C@]4(C)C3CC[C@]12C (stereo partly drawn)	T cruzi inh 60.5
CSCC[C@H](NC(=O)[C@H](Cc1ccccc1)n1c(=O)[nH]c2ccccc2c1=O)C(=O)N1CCC(C(=O)O)CC1	none
COc1ccc(/C=N/NC(=O)c2ccc(COc3cccc4cccnc34)cc2)cc1O	none
Cc1ccc2nc(NCCNC(=O)c3ccccc3)c(C#N)cc2c1	CTSL1 counter 38.5
CC(=O)Nc1ccc2c(c1)[nH]c(=O)c1ccccc12	Cardio protect 75.0 (no result: pCIP destab, GASC-1 inh, T cruzi inh, PP5 inh, CTSL1 counter)
CCOc1ccccc1NC(=O)c1oc2ccccc2c1NC(=O)C1CC1	none
COc1ccccc1CNC(=O)CS(=O)(=O)Cc1ccccc1	none
Cc1nn(Cc2ccccc2)c(C)c1NC(=O)c1ccc([N+](=O)[O-])cc1[N+](=O)[O-]	T cruzi inh 56.0
NC(=O)c1ccc(Oc2ccc3c(c2)CCC3)c([N+](=O)[O-])c1	none
Cc1ccc(OCC(=O)N/N=C\c2ccc(C)o2)c([N+](=O)[O-])c1	none (no result: PP5 inh, CTSL1 counter)
CN(C)CCn1c(=O)n(Cc2ccccc2)c(=O)c2c3c(sc21)CCCCC3	T cruzi inh 59.3
CN(C)c1oc(-c2ccc(OCc3ccc(Cl)cc3)cc2)nc1C#N	T cruzi inh 62.6
CCN(CC(=O)Nc1ccccc1C(F)(F)F)C(=O)c1ccc2[nH]c3c(c2c1)CC(C)CC3 (stereo not drawn)	none (no result: pCIP destab)
COc1ccc2cc(C(=O)C3CCCN(Cc4cnc(N5CCOCC5)s4)C3)ccc2c1 (stereo not drawn)	none
O=C(CN1C(=O)NC2(CCOc3ccccc32)C1=O)N1CCCCC1 (stereo not drawn)	none (no result: pCIP destab, T cruzi inh, PP5 inh, CTSL1 counter)
CCOC(=O)c1c(CN(C)C)n(C)c2c(O)c(N=NC(N)=O)c3ccc(Br)cc3c12	CTSL1 counter 20
COc1cc(OC)c2ccc(=O)oc2c1C(CC(=O)N1CCN(c2ccccc2)CC1)c1ccc2c(c1)OCO2 (stereo not drawn)	Cardio protect 69.5
O=C(NCc1ccc(Cl)cc1Cl)Nc1nc([C@@H]2O[C@H](CO)[C@@H](O)[C@H](O)[C@H]2O)cs1	none (no result: pCIP destab, GASC-1 inh, T cruzi inh, PP5 inh, CTSL1 counter)
O=C(CN1C(=O)NC2(CCCCC2)C1=O)N1CCN(c2ncccn2)CC1	none (no result: pCIP destab, T cruzi inh, CTSL1 counter)
Cc1cccc(NC(=O)c2sc3nc4c(c(-c5cccs5)c3c2N)CN(C)CC4)c1	none
CCN1CCCc2cc(CN(CCN3CCOCC3)C(=S)Nc3cccc(C)c3)ccc21	T cruzi inh 60.9
CN(/N=C/c1ccc([N+](=O)[O-])o1)c1ccccc1	T cruzi inh 60.0
Cc1ccc(NC(=O)C2COc3ccccc3O2)cc1S(=O)(=O)N1CCOCC1 (stereo not drawn)	none (no result: pCIP destab, T cruzi inh, CTSL1 counter)
COc1cc(C(=O)Nc2nc(-c3cccs3)cs2)cc(OC)c1OC	Cardio protect 81.1
O=C(NNc1ccc([N+](=O)[O-])cc1)Nc1ccccc1	none
N#CC1=C(N)C(C#N)(C#N)C2(C(=O)Nc3ccccc32)C2CCCC=C12 (stereo not drawn)	CTSL1 counter 20
O=C(NNC(=O)c1cc2cc(Br)ccc2oc1=O)c1ccc(O)cc1O	Cardio protect 77
Cc1occc1C(=O)N/N=C/C1=C(N2CCOCC2)C(=C/c2ccc(Cl)cc2Cl)/CC1	none (no result: pCIP destab, GASC-1 inh, T cruzi inh, PP5 inh, CTSL1 counter)
O=C(CNC(=O)C(c1ccccc1)c1ccccc1)N/N=C/c1ccc(O)cc1O	Cardio protect 56
